The text below walks through data of PMC6044901 (ACS Omega, 2018).

The nature of data set [1]: PK after iv injection in mice. The following applies: iv 1 mg/kg, GLP-1 ELISA, T1/2 elim unavailable. The format is in vivo. In outline:
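Male ICR mice, 6 weeks old, n = 3, given a single iv injection: 1 mg/kg as GLP-1 peptide-equivalent weight for screening, or 300 nmol/kg. Tail-vein blood taken at 0, 12, 24, 48, 72, 96, 120 and 144 h; plasma stored at −80 °C. Active GLP-1 ELISA with a four-parameter logistic standard curve. Half-life computed; mean of three measurements.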

Data set [2] is described as follows: PK after sc injection in mice. The data set is classed as in vivo. The following applies: male, Crl:CD1 (ICR), mouse, plasma, 100 nmol/kg. The method, boiled down: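 Male ICR mice, 6 weeks old, n = 3, given a single sc injection: test compound at 100 or 300 nmol/kg, or liraglutide at 100 nmol/kg. Tail-vein plasma sampled at 0–144 h (0, 12, 24, 48, 72, 96, 120, 144 h) and stored at −80 °C. Active GLP-1 ELISA with a four-parameter logistic fit. Bioavailability from sc and iv dosing run in parallel.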

For data set [3] the following is noted: iv; cited from earlier work.
The conditions of data set [4]: nonhuman primate; cited from earlier work.

Turning to `CCCCCCCCCCCCCCCC(=O)N[C@@H](CCC(=O)NCCCC[C@H](NC(=O)[C@H](C)NC(=O)[C@H](C)NC(=O)[C@H](CCC(N)=O)NC(=O)CNC(=O)[C@H](CCC(=O)O)NC(=O)[C@H](CC(C)C)NC(=O)[C@H](Cc1ccc(O)cc1)NC(=O)[C@H](CO)NC(=O)[C@H](CO)NC(=O)[C@@H](NC(=O)[C@H](CC(=O)O)NC(=O)[C@H](CO)NC(=O)[C@@H](NC(=O)[C@H](Cc1ccccc1)NC(=O)[C@@H](NC(=O)CNC(=O)[C@H](CCC(=O)O)NC(=O)[C@H](C)NC(=O)[C@@H](N)Cc1cnc[nH]1)[C@@H](C)O)[C@@H](C)O)C(C)C)C(=O)N[C@@H](CCC(=O)O)C(=O)N[C@@H](Cc1ccccc1)C(=O)N[C@H](C(=O)N[C@@H](C)C(=O)N[C@@H](Cc1c[nH]c2ccccc12)C(=O)N[C@@H](CC(C)C)C(=O)N[C@H](C(=O)N[C@@H](CCCNC(=N)N)C(=O)NCC(=O)N[C@@H](CCCNC(=N)N)C(=O)NCC(=O)O)C(C)C)[C@@H](C)CC)C(=O)O` [liraglutide, reference compound], in data set [1], the “plasma immunoreactive GLP-1 level at 48 h after iv injection” value is given as “below the detection limit”. Further, the MRT in data set [2] came to 15.5 h.
As for Glucagon-like peptide-1 [GLP-1], the “half-life (T1/2 elim) injected intravenously” value in data set [3] is reported as ≤ 2 min.

B1: 99 kDa HPN-conjugated G-CSF: 99 kDa heparosan-conjugated G-CSF, ref 39 (conjugate, UniProt P09919 31-207, looked up)
Granulocyte …: TPLGPASSLPQSFLLKCLEQVRKIQGDGAALQEKLVSECATYKLCHPEELVLLGHSLGIPWAPLSSCPSQALQLAGCLSQLHSGLFLYQGLLQALEGISPELGPTLDTLQLDVADFATTIWQQMEELGMAPALQPTQGAMPAFASAFQRRAGGVLVASHLQSFLEVSYRVLRHLAQP
modifications: 99 kDa heparosan conjugate
For B1, in data set [4], the T1/2 elim is 190 h.
